Measured values taken from ChEMBL document CHEMBL2429803, “Animal toxicity of hairpin pyrrole-imidazole polyamides varies with the turn unit” (J Med Chem, 2013).

Key:
Mus musculus [1] = experiment: Acute toxicity in C57BL/6J mouse assessed as lesions in GI tract at 1 to 10 mg/kg, sc after 9 days; format: organism-based, Gastrointestinal tract; design: dose 1-10 mg/kg, route subcutaneous; conditions: in vivo, 216 h
Method in brief: (§1)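 Male C57BL/6J mice, 8 weeks old, received a single sc dose (1, 3 or 10 mg/kg in 25% DMSO/saline, n = 4 per group) and were sacrificed after 9 days. Two representative animals per group were fixed in 10% formalin. Cecum, duodenum, heart, ileum, kidney, liver, lung, pancreas, spleen and stomach were examined blind by a veterinary pathologist and lesions graded mild, moderate or severe.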

Mus musculus [2] = experiment: Toxicity in C57BL/6J mouse assessed as weight loss at 1 mg/kg, sc administered every 3 days for a cycle of 2 injections; format: organism-based; design: dose 1 mg/kg, route subcutaneous; conditions: in vivo, 72 h
Method in brief: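 8-week-old male C57BL/6J mice, acclimated 3 days, groups of three, dosed sc in 25% DMSO/saline vehicle once every 3 days, sacrificed 2 days after the last injection. Body weight recorded on injection days and at end point; humane end point set at visible duress or >15% loss of original body weight.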

Mus musculus [3] = experiment: Acute toxicity in C57BL/6J mouse assessed as lesions in heart at 1 to 10 mg/kg, sc after 9 days; format: organism-based; design: dose 1-10 mg/kg, route subcutaneous; conditions: in vivo, 216 h; method in brief: as §1
Mus musculus [4] = experiment: Acute toxicity in C57BL/6J mouse assessed as lesions in stomach at 1 to 10 mg/kg, sc after 9 days; format: organism-based; design: dose 1-10 mg/kg, route subcutaneous; conditions: in vivo, 216 h; method in brief: as §1
[5] = Metabolic stability in human liver microsomes after 1 hr by LC/MS/MS analysis; format: ADME, Microsome; conditions: read-out: Stability
Method in brief: (§2)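 Compound incubated at 37 °C for 60 min with 1 mg/mL human or mouse liver microsomes in 100 mM KH2PO4, 3 mM MgCl2, pH 7.4, with 2 mM NADPH or without it. Stopped with ice-cold methanol, then precipitate removed. Analyzed by LC/MS/MS as % remaining versus time zero. Duplicates.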

Mus musculus [6] = experiment: Acute toxicity in C57BL/6J mouse assessed as hunched posture at 3 to 10 mg/kg, sc after 9 days; format: organism-based; design: dose 3-10 mg/kg, route subcutaneous; conditions: in vivo, 216 h
Method in brief: (§3)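 Male C57BL/6J mice, 8 weeks old, were acclimated 3 days and then given a single sc injection of 1, 3 or 10 mg/kg in 25% DMSO/saline vehicle (up to 200 μL), n = 4 per group. Weight, behaviour and appearance were monitored daily for 9 days before sacrifice. The humane end point was visible duress or weight loss over 15% of the original.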

Mus musculus [7] = experiment: Toxicity in C57BL/6J mouse assessed as hepatocellular necrosis and apoptosis at 1 mg/kg, sc administered every 3 days for a cycle of 3 injections measured 2 days post last injection; format: organism-based; design: dose 1 mg/kg, route subcutaneous; conditions: in vivo, 48 h
Method in brief: (§4)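 Male C57BL/6J mice, 8 weeks old, given 1 mg/kg sc every 3 days for three injections and sacrificed 2 days after the last one. Two mice per group fixed in 10% formalin. A veterinary pathologist, blinded, examined cecum, duodenum, heart, ileum, kidney, liver, lung, pancreas, spleen and stomach. Lesions graded mild, moderate or severe.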

Mus musculus [8] = experiment: Acute toxicity in C57BL/6J mouse assessed as acute morbidity at 3 to 10 mg/kg, sc after 9 days; format: organism-based; design: dose 3-10 mg/kg, route subcutaneous; conditions: in vivo, 216 h; method in brief: as §3
[9] = Metabolic stability in human liver microsomes after 1 hr by LC/MS/MS analysis in presence of NADPH; format: ADME, Microsome; conditions: read-out: Stability; method in brief: as §2
Mus musculus [10] = experiment: Acute toxicity in C57BL/6J mouse assessed as lesions in lungs at 1 to 10 mg/kg, sc after 9 days; format: organism-based; design: dose 1-10 mg/kg, route subcutaneous; conditions: in vivo, 216 h; method in brief: as §1
Mus musculus [11] = experiment: Acute toxicity in C57BL/6J mouse assessed as milder tubular regeneration at 1 mg/kg, sc after 9 days; format: organism-based; design: dose 1 mg/kg, route subcutaneous; conditions: in vivo, 216 h; method in brief: as §1
Mus musculus [12] = experiment: Acute toxicity in C57BL/6J mouse at 1 mg/kg, sc after 9 days; format: organism-based; design: dose 1 mg/kg, route subcutaneous; conditions: in vivo, 216 h
Method in brief: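 Single sc injection in male 8-week-old C57BL/6J mice (1, 3 or 10 mg/kg in 25% DMSO/saline; n = 4 per group), followed for 9 days with daily weighing, then sacrifice. Toxicity was assessed by blinded histopathology of two mice per group and by blinded serum ALT, AST, total bilirubin, BUN and creatinine from retroorbital blood of all mice.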

Mus musculus [13] = experiment: Acute toxicity in C57BL/6J mouse assessed as diffuse hepatocellular necrosis and apoptosis at 3 to 10 mg/kg, sc after 9 days; format: organism-based; design: dose 3-10 mg/kg, route subcutaneous; conditions: in vivo, 216 h; method in brief: as §1
Mus musculus [14] = experiment: Acute toxicity in C57BL/6J mouse assessed as multifocal bridging hepatocellular necrosis and apoptosis at 3 to 10 mg/kg, sc after 9 days; format: organism-based; design: dose 3-10 mg/kg, route subcutaneous; conditions: in vivo, 216 h; method in brief: as §1
Mus musculus [15] = experiment: Acute toxicity in C57BL/6J mouse assessed as karyomegaly at 1 mg/kg, sc after 9 days; format: organism-based; design: dose 1 mg/kg, route subcutaneous; conditions: in vivo, 216 h; method in brief: as §1
Mus musculus [16] = experiment: Acute toxicity in C57BL/6J mouse assessed as tubular epithelial necrosis and apoptosis in kidney at 3 to 10 mg/kg, sc after 9 days; format: organism-based; design: dose 3-10 mg/kg, route subcutaneous; conditions: in vivo, 216 h; method in brief: as §1
Mus musculus [17] = experiment: Acute toxicity in C57BL/6J mouse assessed as loss of mobility at 3 to 10 mg/kg, sc after 9 days; format: organism-based; design: dose 3-10 mg/kg, route subcutaneous; conditions: in vivo, 216 h; method in brief: as §3
Mus musculus [18] = experiment: Toxicity in C57BL/6J mouse assessed as hunched posture at 1 mg/kg, sc administered every 3 days for a cycle of 2 injections; format: organism-based; design: dose 1 mg/kg, route subcutaneous; conditions: in vivo, 72 h
Method in brief: (§5)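 Male C57BL/6J mice, 3 per group, given 1 mg/kg sc every 3 days. Weight recorded on injection days. Watched for signs of duress. Humane end point was visible duress or weight loss over 15% of starting body weight.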

Mus musculus [19] = experiment: Toxicity in C57BL/6J mouse assessed as hyaline droplet accumulation at 1 mg/kg, sc administered every 3 days for a cycle of 3 injections measured 2 days post last injection; format: organism-based; design: dose 1 mg/kg, route subcutaneous; conditions: in vivo, 48 h; method in brief: as §4
[20] = Metabolic stability in mouse liver microsomes after 1 hr by LC/MS/MS analysis; format: ADME, Microsome; conditions: read-out: Stability; method in brief: as §2
Mus musculus [21] = experiment: Acute toxicity in C57BL/6J mouse assessed as hepatocellular necrosis and apoptosis at 1 mg/kg, sc after 9 days; format: organism-based; design: dose 1 mg/kg, route subcutaneous; conditions: in vivo, 216 h; method in brief: as §1
Mus musculus [22] = experiment: Toxicity in C57BL/6J mouse assessed as loss of mobility at 1 mg/kg, sc administered every 3 days for a cycle of 2 injections; format: organism-based; design: dose 1 mg/kg, route subcutaneous; conditions: in vivo, 72 h; method in brief: as §5
Mus musculus [23] = experiment: Acute toxicity in C57BL/6J mouse assessed as mild lymphoid apoptosis in white pulp of spleen at 3 to 10 mg/kg, sc after 9 days; format: organism-based; design: dose 3-10 mg/kg, route subcutaneous; conditions: in vivo, 216 h; method in brief: as §1
Mus musculus [24] = experiment: Acute toxicity in C57BL/6J mouse assessed as lesions in pancreas at 1 to 10 mg/kg, sc after 9 days; format: organism-based; design: dose 1-10 mg/kg, route subcutaneous; conditions: in vivo, 216 h; method in brief: as §1
[25] = Metabolic stability in mouse liver microsomes after 1 hr by LC/MS/MS analysis in presence of NADPH; format: ADME, Microsome; conditions: read-out: Stability; method in brief: as §2
Mus musculus [26] = experiment: Acute toxicity in C57BL/6J mouse assessed as moderate atypical tubular regeneration in kidney at 3 to 10 mg/kg, sc after 9 days; format: organism-based; design: dose 3-10 mg/kg, route subcutaneous; conditions: in vivo, 216 h; method in brief: as §1

CC(=O)N[C@@H](CNC(=O)c1cc(NC(=O)c2cc(NC(=O)c3cc(NC(=O)c4nccn4C)cn3C)cn2C)cn1C)CC(=O)Nc1cn(C)c(C(=O)Nc2cc(C(=O)Nc3cc(C(=O)Nc4cc(C(=O)NCCCN(C)CCCNC(=O)c5cccc(C(=O)O)c5)n(C)c4)n(C)c3)n(C)c2)n1
Activity (Mus musculus [1]): Non-toxic | Activity (Mus musculus [2]): Toxic | Activity (Mus musculus [3]): Non-toxic | Activity (Mus musculus [4]): Non-toxic | remaining at 1 h [5]: < 5% | Activity (Mus musculus [6]): Toxic | Activity (Mus musculus [7]): Toxic | Activity (Mus musculus [8]): Toxic | remaining at 1 h [9]: < 5% | Activity (Mus musculus [10]): Non-toxic | Activity (Mus musculus [11]): Toxic | Activity (Mus musculus [12]): Non-toxic | Activity (Mus musculus [13]): Toxic | Activity (Mus musculus [14]): Toxic | Activity (Mus musculus [15]): Toxic | Activity (Mus musculus [16]): Toxic | Activity (Mus musculus [17]): Toxic | Activity (Mus musculus [18]): Toxic | Activity (Mus musculus [19]): Toxic | remaining at 1 h [20]: < 5% | Activity (Mus musculus [21]): Toxic | Activity (Mus musculus [22]): Toxic | Activity (Mus musculus [23]): Toxic | Activity (Mus musculus [24]): Non-toxic | remaining at 1 h [25]: < 5% | Activity (Mus musculus [26]): Toxic
